Activity calls are given as the source filed them.

Assay [1] deals with T1, Fatty-acid amide hydrolase 1 (Homo sapiens) (UniProt O00519).
T1 sequence (whole entry): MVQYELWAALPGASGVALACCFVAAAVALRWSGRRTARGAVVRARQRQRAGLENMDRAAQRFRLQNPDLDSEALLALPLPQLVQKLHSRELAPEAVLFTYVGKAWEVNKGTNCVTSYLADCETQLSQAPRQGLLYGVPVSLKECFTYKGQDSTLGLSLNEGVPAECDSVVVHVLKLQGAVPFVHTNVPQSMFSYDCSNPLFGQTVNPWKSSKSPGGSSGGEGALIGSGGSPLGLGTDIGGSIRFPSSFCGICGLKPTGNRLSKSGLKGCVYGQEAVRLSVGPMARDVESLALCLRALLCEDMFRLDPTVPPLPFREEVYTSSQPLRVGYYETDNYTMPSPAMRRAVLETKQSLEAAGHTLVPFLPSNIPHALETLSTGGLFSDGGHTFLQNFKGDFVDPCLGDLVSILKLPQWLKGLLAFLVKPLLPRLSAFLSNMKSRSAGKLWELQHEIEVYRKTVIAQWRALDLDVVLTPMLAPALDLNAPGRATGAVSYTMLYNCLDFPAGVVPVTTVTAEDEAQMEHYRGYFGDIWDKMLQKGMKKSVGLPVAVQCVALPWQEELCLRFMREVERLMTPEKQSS
Briefly: Ratio of Kinact to Ki for histidine6-tagged human FAAH. The procedure, abridged: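 Human FAAH construct: aa 32–579, N-terminal transmembrane-deleted, N-terminal His6 tag, expressed in E. coli and purified to >95% by SDS–PAGE. Potency measured as kinact/Ki in a GDH-coupled FAAH assay in 384-well format. kobs was plotted against [I]; kinact/Ki came from the slope kinact/[Ki(1+[S]/Km)].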

Assay [2] deals with T2, Fatty-acid amide hydrolase 1 (Rattus norvegicus) (UniProt P97612).
T2 sequence (whole entry): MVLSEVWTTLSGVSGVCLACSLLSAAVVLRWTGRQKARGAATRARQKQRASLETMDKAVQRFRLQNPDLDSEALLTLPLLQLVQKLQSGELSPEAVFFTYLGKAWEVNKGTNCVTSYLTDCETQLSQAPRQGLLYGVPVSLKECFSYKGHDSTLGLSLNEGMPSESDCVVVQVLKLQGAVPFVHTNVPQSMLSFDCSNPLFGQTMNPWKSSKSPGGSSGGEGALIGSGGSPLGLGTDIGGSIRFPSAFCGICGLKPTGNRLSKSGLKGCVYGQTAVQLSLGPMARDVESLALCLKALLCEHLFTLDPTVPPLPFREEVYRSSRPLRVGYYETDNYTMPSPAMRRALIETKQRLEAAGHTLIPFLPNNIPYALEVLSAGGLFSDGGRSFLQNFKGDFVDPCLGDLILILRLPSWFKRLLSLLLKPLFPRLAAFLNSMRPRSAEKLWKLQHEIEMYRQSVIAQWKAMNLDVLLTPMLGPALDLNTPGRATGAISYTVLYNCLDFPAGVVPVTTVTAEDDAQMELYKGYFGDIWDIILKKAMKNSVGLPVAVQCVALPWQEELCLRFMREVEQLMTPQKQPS
Briefly: Ratio of Kinact to Ki for histidine6-tagged rat FAAH. A digest of the protocol:
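Rat FAAH construct: aa 30–579, N-terminal transmembrane-deleted, N-terminal His6 tag, E. coli-expressed and purified to >95% purity. Activity read by a GDH-coupled enzyme assay in 384-well plates. Second-order kinact/Ki was derived from the linear slope of kobs versus [I], correcting with (1+[S]/Km).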

Assay [3] concerns the target T3, Fatty-acid amide hydrolase 1 (Mus musculus) (UniProt O08914).
T3 sequence (whole entry): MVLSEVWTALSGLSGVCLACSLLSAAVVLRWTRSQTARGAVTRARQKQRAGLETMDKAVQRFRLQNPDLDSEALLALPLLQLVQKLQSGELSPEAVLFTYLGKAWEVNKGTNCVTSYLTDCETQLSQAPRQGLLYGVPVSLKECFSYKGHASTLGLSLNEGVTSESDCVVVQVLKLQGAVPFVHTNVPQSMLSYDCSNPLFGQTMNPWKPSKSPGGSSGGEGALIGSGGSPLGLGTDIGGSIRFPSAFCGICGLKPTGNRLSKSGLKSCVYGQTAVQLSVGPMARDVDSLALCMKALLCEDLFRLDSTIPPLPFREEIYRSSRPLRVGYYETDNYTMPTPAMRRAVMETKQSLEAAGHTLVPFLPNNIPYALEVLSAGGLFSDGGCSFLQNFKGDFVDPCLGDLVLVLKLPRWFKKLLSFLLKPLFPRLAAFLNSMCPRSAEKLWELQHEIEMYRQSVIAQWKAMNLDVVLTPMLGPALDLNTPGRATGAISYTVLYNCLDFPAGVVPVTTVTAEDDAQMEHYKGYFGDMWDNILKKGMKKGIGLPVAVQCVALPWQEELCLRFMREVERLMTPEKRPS
Kind of assay: Inhibition of histidine6-tagged FAAH from mouse liver proteomes at 10 to 100 uM. The procedure, abridged: (§1)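 Competitive activity-based protein profiling with FP probe labeling of serine hydrolases. Proteomes used: soluble mouse liver, mouse kidney, human liver and human heart, plus human brain membrane. Compounds tested at 100 μM, reference at 10 and 100 μM. Inhibited bands were read by gel; FAAH and off-target labeling were judged by band loss.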

Assay [4] concerns the target T3, Fatty-acid amide hydrolase 1 (Mus musculus). Kind of assay: Inhibition of histidine6-tagged FAAH from mouse kidney proteomes at 10 to 100 uM. The format is tissue-based. The procedure, abridged:
as §1

The target of assay [5] is T1, Fatty-acid amide hydrolase 1 (Homo sapiens). Kind of assay: Inhibition of histidine6-tagged FAAH from human liver proteomes at 10 to 100 uM. The procedure, abridged:
as §1

Assay [6] shares this target. Kind of assay: Inhibition of histidine6-tagged FAAH from human heart proteomes at 10 to 100 uM. The procedure, abridged:
as §1

For assay [7] the target is unchanged. Briefly: Inhibition of histidine6-tagged FAAH from human brain proteomes at 10 to 100 uM. The procedure, abridged: as §1
The subject of assay [8] is Rattus norvegicus. Briefly: Antihyperalgesic activity in complete Freund's adjuvant-induced rat inflammatory pain model assessed as reduction in mechanical allodynia after 4 hrs postdosing. The format is functional. The procedure, abridged:
(§2)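 Rat CFA inflammatory pain model: complete Freund's adjuvant injected subcutaneously into hind paw plantar surface; testing at day 5 post-injection. Compound given ip at 3, 10 and 30 mg/kg; naproxen 10 mg/kg ip as reference. Mechanical paw weight threshold measured 4 h after dosing, compared with vehicle group; n = 8 rats/group.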

The test system of assay [9] is Rattus norvegicus. Briefly: Antihyperalgesic activity in complete Freund's adjuvant-induced rat inflammatory pain model assessed as reduction in mechanical allodynia at 10 mg/kg, ip. Type of assay: functional, organism-based. The arrangement: dose 10 mg/kg. The procedure, abridged:
as §2

On to `Cc1ccc(NC(=O)N2CCN(Cc3sc4ccccc4c3C)CC2)cn1`, for which the results for the Ratio in [1] and in [2] were 44 M⁻¹ s⁻¹ and 390 M⁻¹ s⁻¹, respectively. In addition, the inhibition entry in [3], in assay [4], in [5], in assay [6] and in [7] was “Active” each time.
Regarding `NC(=O)c1cccc(-c2cccc(OC(=O)NC3CCCCC3)c2)c1`, the inhibition result in [3], in assay [4], in assay [5], in assay [6] and in assay [7] was “Active” in each case.
With `Cc1c(CC2CCN(C(=O)Nc3cccnc3)CC2)sc2ccc(F)cc12`, the Ratio in assay [1] amounted to 4470 M⁻¹ s⁻¹; in [2], 729 M⁻¹ s⁻¹. Also, the inhibition entry in [3], in assay [4], in assay [5], in assay [6] and in assay [7] was “Active” in each case.
In the case of `COc1ccc(NC(=O)N2CCN(Cc3sc4ccccc4c3C)CC2)cn1`, the Ratio in [1] is < 10 M⁻¹ s⁻¹; in assay [2], 1060 M⁻¹ s⁻¹. Besides, the inhibition entry in assay [3], in [4], in assay [5], in assay [6] and in [7] was “Active” throughout. In the assay on Rattus norvegicus [8], the Activity result was “Dose-dependent effect”. Further, the minimal effective dose with Rattus norvegicus [8] (read-out: MED) was found to be 10 mg/kg. Besides, the result with Rattus norvegicus [9] was Active.
